Tested on: Fibroblast
Assay: Multiplex assay against human fibroblast
Format: toxicity, cell-based
Outline: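 Cells were classed with CellPathfinder machine-learning gating, first as Hoechst high-intensity objects or normal cells, then (normal cells) as healthy, pyknosed or fragmented nuclei, and finally (pyknosed cells) as mitotic or apoptotic. Staining of live cells at seeding used Hoechst33342, BioTracker Green Microtubule Cytoskeleton Dye, MitoTracker Red and Annexin V Alexa Fluor 680, with imaging on a CQ1 microscope at 37°C and 5% CO2 after compound addition. Tubulin, mitochondrial-mass and membrane-permeability phenotypes are per cents of healthy-nucleus cells.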

[1] = 12 h, 1 µM, compound concentration 1 uM, replicate 1
[2] = 12 h, 1 µM, compound concentration 1 uM, replicate 2
[3] = 12 h, 10 µM, compound concentration 10 uM, replicate 1
[4] = 12 h, 10 µM, compound concentration 10 uM, replicate 2
[5] = 24 h, 1 µM, compound concentration 1 uM, replicate 1
[6] = 24 h, 1 µM, compound concentration 1 uM, replicate 2
[7] = 24 h, 10 µM, compound concentration 10 uM, replicate 1
[8] = 24 h, 10 µM, compound concentration 10 uM, replicate 2
[9] = 48 h, 1 µM, compound concentration 1 uM, replicate 1
[10] = 48 h, 1 µM, compound concentration 1 uM, replicate 2
[11] = 48 h, 10 µM, compound concentration 10 uM, replicate 1
[12] = 48 h, 10 µM, compound concentration 10 uM, replicate 2

Structure (SMILES): Cc1sc2c(c1C)C(c1ccc(Cl)cc1)=N[C@@H](CC(=O)NCCCCCCCCNC(=O)COc1cccc3c1C(=O)N(C1CCC(=O)NC1=O)C3=O)c1nnc(C)n1-2 (some centres not stated)
- Population Apoptotic (%) [1]: 57%
- Population Fragmented Nuclei (%) [1]: 10%
- Population Healthy Nuclei (%) [1]: 72%
- Population Hoechst High Intensity Objects (%) [1]: 3%
- Population Membrane Permeable-Phenotype (%) [1]: 1%
- Population Mitochondria Different-Phenotype (%) [1]: 4%
- Population Mitotic Cells (%) [1]: 42%
- Population Normal (%) [1]: 96%
- Population Pyknosed Nuclei (%) [1]: 16%
- Population Tubulin-Different-Phenotype (%) [1]: 25%
- Total Cell Count [1]: 118
- Population Apoptotic (%) [2]: 42%
- Population Fragmented Nuclei (%) [2]: 34%
- Population Healthy Nuclei (%) [2]: 34%
- Population Hoechst High Intensity Objects (%) [2]: 6%
- Population Membrane Permeable-Phenotype (%) [2]: 23%
- Population Mitochondria Different-Phenotype (%) [2]: 23%
- Population Mitotic Cells (%) [2]: 57%
- Population Normal (%) [2]: 93%
- Population Pyknosed Nuclei (%) [2]: 31%
- Population Tubulin-Different-Phenotype (%) [2]: 66%
- Total Cell Count [2]: 94
- Population Apoptotic (%) [3]: 54%
- Population Fragmented Nuclei (%) [3]: 13%
- Population Healthy Nuclei (%) [3]: 56%
- Population Hoechst High Intensity Objects (%) [3]: 11%
- Population Membrane Permeable-Phenotype (%) [3]: 1%
- Population Mitochondria Different-Phenotype (%) [3]: 19%
- Population Mitotic Cells (%) [3]: 45%
- Population Normal (%) [3]: 88%
- Population Pyknosed Nuclei (%) [3]: 30%
- Population Tubulin-Different-Phenotype (%) [3]: 50%
- Total Cell Count [3]: 171
- Population Apoptotic (%) [4]: 44%
- Population Fragmented Nuclei (%) [4]: 27%
- Population Healthy Nuclei (%) [4]: 27%
- Population Hoechst High Intensity Objects (%) [4]: 17%
- Population Membrane Permeable-Phenotype (%) [4]: 7%
- Population Mitochondria Different-Phenotype (%) [4]: 26%
- Population Mitotic Cells (%) [4]: 55%
- Population Normal (%) [4]: 82%
- Population Pyknosed Nuclei (%) [4]: 45%
- Population Tubulin-Different-Phenotype (%) [4]: 69%
- Total Cell Count [4]: 115
- Population Apoptotic (%) [5]: 56%
- Population Fragmented Nuclei (%) [5]: 20%
- Population Healthy Nuclei (%) [5]: 53%
- Population Hoechst High Intensity Objects (%) [5]: 10%
- Population Membrane Permeable-Phenotype (%) [5]: 3%
- Population Mitochondria Different-Phenotype (%) [5]: 3%
- Population Mitotic Cells (%) [5]: 44%
- Population Normal (%) [5]: 89%
- Population Pyknosed Nuclei (%) [5]: 26%
- Population Tubulin-Different-Phenotype (%) [5]: 25%
- Total Cell Count [5]: 107
- Population Apoptotic (%) [6]: 65%
- Population Fragmented Nuclei (%) [6]: 41%
- Population Healthy Nuclei (%) [6]: 32%
- Population Hoechst High Intensity Objects (%) [6]: 3%
- Population Membrane Permeable-Phenotype (%) [6]: 16%
- Population Mitochondria Different-Phenotype (%) [6]: 20%
- Population Mitotic Cells (%) [6]: 35%
- Population Normal (%) [6]: 96%
- Population Pyknosed Nuclei (%) [6]: 25%
- Population Tubulin-Different-Phenotype (%) [6]: 72%
- Total Cell Count [6]: 80
- Population Apoptotic (%) [7]: 67%
- Population Fragmented Nuclei (%) [7]: 20%
- Population Healthy Nuclei (%) [7]: 38%
- Population Hoechst High Intensity Objects (%) [7]: 13%
- Population Membrane Permeable-Phenotype (%) [7]: 3%
- Population Mitochondria Different-Phenotype (%) [7]: 9%
- Population Mitotic Cells (%) [7]: 32%
- Population Normal (%) [7]: 86%
- Population Pyknosed Nuclei (%) [7]: 41%
- Population Tubulin-Different-Phenotype (%) [7]: 47%
- Total Cell Count [7]: 154
- Population Apoptotic (%) [8]: 44%
- Population Fragmented Nuclei (%) [8]: 25%
- Population Healthy Nuclei (%) [8]: 32%
- Population Hoechst High Intensity Objects (%) [8]: 12%
- Population Membrane Permeable-Phenotype (%) [8]: 17%
- Population Mitochondria Different-Phenotype (%) [8]: 20%
- Population Mitotic Cells (%) [8]: 55%
- Population Normal (%) [8]: 87%
- Population Pyknosed Nuclei (%) [8]: 42%
- Population Tubulin-Different-Phenotype (%) [8]: 68%
- Total Cell Count [8]: 103
- Population Apoptotic (%) [9]: 88%
- Population Fragmented Nuclei (%) [9]: 41%
- Population Healthy Nuclei (%) [9]: 24%
- Population Hoechst High Intensity Objects (%) [9]: 27%
- Population Membrane Permeable-Phenotype (%) [9]: 0%
- Population Mitochondria Different-Phenotype (%) [9]: 0%
- Population Mitotic Cells (%) [9]: 12%
- Population Normal (%) [9]: 72%
- Population Pyknosed Nuclei (%) [9]: 33%
- Population Tubulin-Different-Phenotype (%) [9]: 33%
- Total Cell Count [9]: 102
- Population Apoptotic (%) [10]: 93%
- Population Fragmented Nuclei (%) [10]: 42%
- Population Healthy Nuclei (%) [10]: 37%
- Population Hoechst High Intensity Objects (%) [10]: 8%
- Population Membrane Permeable-Phenotype (%) [10]: 27%
- Population Mitochondria Different-Phenotype (%) [10]: 20%
- Population Mitotic Cells (%) [10]: 6%
- Population Normal (%) [10]: 91%
- Population Pyknosed Nuclei (%) [10]: 20%
- Population Tubulin-Different-Phenotype (%) [10]: 82%
- Total Cell Count [10]: 85
- Population Apoptotic (%) [11]: 86%
- Population Fragmented Nuclei (%) [11]: 40%
- Population Healthy Nuclei (%) [11]: 20%
- Population Hoechst High Intensity Objects (%) [11]: 38%
- Population Membrane Permeable-Phenotype (%) [11]: 5%
- Population Mitochondria Different-Phenotype (%) [11]: 10%
- Population Mitotic Cells (%) [11]: 13%
- Population Normal (%) [11]: 61%
- Population Pyknosed Nuclei (%) [11]: 38%
- Population Tubulin-Different-Phenotype (%) [11]: 55%
- Total Cell Count [11]: 156
- Population Apoptotic (%) [12]: 57%
- Population Fragmented Nuclei (%) [12]: 38%
- Population Healthy Nuclei (%) [12]: 38%
- Population Hoechst High Intensity Objects (%) [12]: 15%
- Population Membrane Permeable-Phenotype (%) [12]: 14%
- Population Mitochondria Different-Phenotype (%) [12]: 14%
- Population Mitotic Cells (%) [12]: 42%
- Population Normal (%) [12]: 84%
- Population Pyknosed Nuclei (%) [12]: 23%
- Population Tubulin-Different-Phenotype (%) [12]: 80%
- Total Cell Count [12]: 108

— ChEMBL document CHEMBL5058577, “EUbOPEN Chemogenomics Library 2 (Multiplex)” (2022)
